Published values collected from several papers.
Compare with care: the assays were run in different laboratories.
BRAF V600E: Serine/threonine-protein kinase B-raf (BRAF, Homo sapiens, UniProt P15056, V600E)
SMARCA2: SWI/SNF-related matrix-associated actin-dependent regulator of chromatin subfamily A member 2 (SMARCA2, Homo sapiens, UniProt P51531)
Blk: Tyrosine-protein kinase Blk (Blk, Mus musculus, UniProt P16277)
BPTF: Nucleosome-remodeling factor subunit BPTF (BPTF, Homo sapiens, UniProt Q12830)
PADI2: Protein-arginine deiminase type-2 (PADI2, Homo sapiens, UniProt Q9Y2J8)
DRD2: D(2) dopamine receptor (DRD2, Homo sapiens, UniProt P14416)
MAST1: Microtubule-associated serine/threonine-protein kinase 1 (MAST1, Homo sapiens, UniProt Q9Y2H9)

| Structure (SMILES) | target | assay | test system | setting | quantity | result |
| --- | --- | --- | --- | --- | --- | --- |
| Cc1ccc(C(CS(=O)(=O)c2ccccc2)=NNC(N)=S)cc1 | BRAF V600E | enzyme activity, inhibitor, ATP luminescence |  | 10 µM | inhibition | 88% |
| CCC(/C=C1\CCCn2c1nc(=O)c1c(Cl)cccc12)CC | SMARCA2 | thermal stability, DSF |  | 100 µM | ΔTm | 0.48 °C |
| Cc1cnc(NC2CCOCC2)nc1-n1cnc(C(=O)NC(CN)c2cc(F)cc(Cl)c2)c1 (stereo not shown) | Blk | enzyme activity, inhibitor, radiometric |  | 1 µM | remaining activity | 106% |
| CCC(/C=C1\CCn2c1nc(=O)c1ccc(O)cc12)CC | SMARCA2 | thermal stability, DSF |  | 100 µM | ΔTm | -0.07 °C |
| Oc1ccc(-c2nc(-c3ccncc3)c(-c3ccc(F)cc3)[nH]2)cc1 | SMARCA2 | thermal stability, DSF |  | 10 µM | ΔTm | 0.56 °C |
| Cc1cc2c(cc1N1C(=O)c3cccc4c(Cl)ccc(c34)C1=O)n(C)c(=O)n2C | BPTF | thermal stability, DSF |  | 10 µM | ΔTm | 0 °C |
| Cc1ccc(C(CS(=O)(=O)c2ccccc2)=NNc2nc(-c3ccc(OCCCCOc4ccc(-c5csc(NN=C(CS(=O)(=O)c6ccccc6)c6ccc(C)cc6)n5)cc4)cc3)cs2)cc1 | BRAF V600E | enzyme activity, inhibitor, ATP luminescence |  | 10 µM | inhibition | 91% |
| CCC(/C=C1\CCn2c1nc(=O)c1ccc(OC)cc12)CC | SMARCA2 | thermal stability, DSF |  | 100 µM | ΔTm | 0 °C |
| Cc1ccc(C(CS(=O)(=O)c2ccccc2)=NN=C2N=C(c3ccc(C)cc3)CS2)cc1 | BRAF V600E | enzyme activity, inhibitor, ATP luminescence |  | 0.1 µM | inhibition | 43% |
| NCCCC[C@H](NC(=O)[C@@H]1CCCN1C(=O)[C@@H]1CSSC[C@H](NC(=O)CNC(=O)CNC(=O)CN)C(=O)N[C@@H](Cc2ccc(O)cc2)C(=O)N[C@@H](Cc2ccccc2)C(=O)N[C@@H](CCC(N)=O)C(=O)N[C@@H](CC(N)=O)C(=O)N1)C(=O)NCC(N)=O | Vasopressin V2 receptor (AVPR2, Homo sapiens, UniProt P30518) | cAMP, agonist, TR-FRET | CHO-K1 |  | Emax | ~100% |
| N=C(CCl)NCCC[C@H](NC(=O)c1ccc(-c2ccccc2)cc1)c1nn[nH]n1 | PADI2 | enzyme activity, inhibitor |  |  | kinact/KI | 37.2 M⁻¹ s⁻¹ |
| CC1(c2ccccc2)COCC(N)=N1 (stereo not shown) | Beta-secretase 1 (BACE1, Homo sapiens, UniProt P56817) | thermal stability, DSF |  | 2.1 mM, pH 5.4 | ΔTm | 2.78 °C |
| NS(=O)(=O)c1ccc(Nc2nc(-c3ccc(F)cc3)c3ccccc3n2)cc1 | SMARCA2 | binding, competition with immobilised ligand |  | 1 µM | remaining binding | 74% |
| CC(C)c1ccccc1OCCOCC(O)CN1CCN(c2cccc(C(F)(F)F)c2)CC1 (stereo not shown) | DRD2 | enzyme activity, inhibitor |  | 10 µM | inhibition | 37.8% |
| Cc1cnc(Nc2ccc(OCCN3CCCC3)cc2)nc1Nc1cccc(S(=O)(=O)NC(C)(C)C)c1 | BPTF | thermal stability, DSF |  | 10 µM | ΔTm | 0.8 °C |
| CCC(CC)C1CC12CCn1c2nc(=O)c2c(Cl)cccc21 (stereo not shown) | SMARCA2 | thermal stability, DSF |  | 100 µM | ΔTm | 1.4 °C |
| Cc1ccc(C(CS(=O)(=O)c2ccccc2)=NNc2nc(C)c(N=Nc3ccccc3)s2)cc1 | BRAF V600E | enzyme activity, inhibitor, ATP luminescence |  | 0.1 µM | inhibition | 42% |
| CCC(C)/C=C1\CCn2c1nc(=O)c1c(Cl)cccc12 (stereo not shown) | SMARCA2 | thermal stability, DSF |  | 100 µM | ΔTm | 3.77 °C |
| Cc1ccc(C(CS(=O)(=O)c2ccccc2)=NNc2nc(C)c(N=Nc3cccc(C)c3)s2)cc1 | BRAF V600E | enzyme activity, inhibitor, ATP luminescence |  | 10 nM | inhibition | 35% |

| Structure (SMILES) | target | assay | test system | setting | quantity | result |
| --- | --- | --- | --- | --- | --- | --- |
| CCC(/C=C1\CCn2c1nc(=O)c1cc(Cl)ccc12)CC | SMARCA2 | thermal stability, DSF |  | 100 µM | ΔTm | -0.49 °C |
| CC(C)(C)n1nnc([C@H](CCCNC(=N)CF)NC(=O)c2ccc(-c3ccccc3)cc2)n1 | PADI2 | enzyme activity, inhibitor |  |  | kinact/KI | 189 M⁻¹ s⁻¹ |
| CCCOc1ccc(OC)c(F)c1C(=O)c1ccc(C(=O)N[C@@H]2CNC[C@H]2NC(=O)c2ccc3[nH]ncc3c2)cc1 | Dual specificity mitogen-activated protein kinase kinase 4 (Map2k4, Mus musculus, UniProt P47809) | enzyme activity, inhibitor |  | 10 µM | remaining activity | 120% |
| COc1cc(CNCCc2c[nH]c3ccccc23)cc(Cl)c1OCC(N)=O | DRD2 | enzyme activity, inhibitor |  | 10 µM | inhibition | 30.3% |
| CC(C)(C)C/C=C1\CCn2c1nc(=O)c1c(Cl)cccc12 | SMARCA2 | thermal stability, DSF |  | 100 µM | ΔTm | 1.61 °C |
| Cc1ccc(N=Nc2sc(NN=C(CS(=O)(=O)c3ccccc3)c3ccc(C)cc3)nc2C)cc1 | BRAF V600E | enzyme activity, inhibitor, ATP luminescence |  | 1 µM | inhibition | 73% |
| CCN1CCCn2c1nc1c2c(=O)n(C)c(=O)n1C | Adenosine receptor A3 (ADORA3, Homo sapiens, UniProt P0DMS8) | ligand displacement, radioligand |  | 10 µM, cell membranes | inhibition | 5% |
| N=C(CF)NCCC[C@H](NC(=O)c1ccc(-c2ccccc2)cc1)c1nn[nH]n1 | PADI2 | enzyme activity, inhibitor |  |  | kinact/KI | 17.2 M⁻¹ s⁻¹ |
| CC(=O)N[C@H]1CSSC[C@@H](C(=O)N[C@H](Cc2c[nH]c3ccccc23)C(N)=O)NC(=O)[C@@H](Cc2ccccc2)NC(=O)[C@H](CCCNC(=N)N)NC1=O | Melanocortin receptor 3 (MC3R, Homo sapiens, UniProt P41968) | cAMP, agonist | HEK293 | 3 min | Emax | 0% |
| Cc1ccc(Nc2nccc(N(C)c3ccc4c(C)n(C)nc4c3)n2)cc1S(N)(=O)=O | Blk | enzyme activity, inhibitor |  | 0.3 µM | inhibition | 9% |
| Nc1ncnc2occ(-c3ccc(NC(=O)Nc4cc(C(F)(F)F)ccc4F)cc3)c12 | Mitogen-activated protein kinase 4 (MAPK4, Homo sapiens, UniProt P31152) | cell-free assay, inhibitor |  | 20 µM | remaining signal | 100% |
| CC(C)(C)c1nc(-c2cccc(NS(=O)(=O)c3c(F)cccc3F)c2F)c(-c2ccnc(N)n2)s1 | BRAF V600E | enzyme activity, inhibitor, ATP luminescence |  | 10 nM | inhibition | 34% |
| Cc1ccc(C(=O)Nc2ccc(CN3CCN(C)CC3)c(C(F)(F)F)c2)cc1C#Cc1cnc2cccnn12 | MAST1 | enzyme activity, inhibitor |  | 23.5 nM | remaining activity | 95% |
| C[S+]([O-])c1ccc(-c2nc(-c3ccncc3)c(-c3ccc(F)cc3)[nH]2)cc1 (stereo not shown) | BPTF | thermal stability, DSF |  | 10 µM | ΔTm | 0.89 °C |
| CC(C)(C)n1nnc([C@H](CCCNC(=N)CF)NC(=O)c2ccccc2C(=O)O)n1 | PADI2 | enzyme activity, inhibitor |  |  | kinact/KI | 2020 M⁻¹ s⁻¹ |
| CCC(/C=C1\CCn2c1nc(=O)c1c(Cl)c(Cl)ccc12)CC | SMARCA2 | thermal stability, DSF |  | 100 µM | ΔTm | 2.86 °C |
| CC(C)(C)n1nnc([C@H](CCCNC(=N)CCl)NC(=O)c2ccc(-c3ccccc3)cc2)n1 | PADI2 | enzyme activity, inhibitor |  |  | kinact/KI | 182 M⁻¹ s⁻¹ |
| Fc1cccc(-n2cnc3c(NCc4nc5c(F)c(F)ccc5[nH]4)nc(N4CCOCC4)nc32)c1 | MAST1 | binding, competition with immobilised ligand |  | 10 µM | binding vs control | 23% |
